According to ChEMBL document CHEMBL2062453, “Lead optimization through VLAK protocol: new annelated pyrrolo-pyrimidine derivatives as antitumor agents” (2012):

Tests used:
Format in all cases: functional
[1] = tested on: CCRF-CEM; experiment: Cytotoxicity against human CCRF-CEM cells assessed as cell growth at 10 uM after 48 hrs by SRB assay relative to control; conditions: read-out: Activity
Summary of the method: (§1)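 NCI primary screen of about 60 human tumour lines. Cells inoculated and preincubated, then a single test concentration added and cultures incubated 48 h. Result given as percent growth (G%) of treated versus untreated control cells.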

[2] = tested on: HL-60(TB); experiment: Cytotoxicity against human HL-60(TB) cells assessed as cell growth at 10 uM after 48 hrs by SRB assay relative to control; conditions: HL-60, 48 h, read-out: Activity
[3] = tested on: K562; experiment: Cytotoxicity against human K562 cells assessed as cell growth at 10 uM after 48 hrs by SRB assay relative to control; conditions: K562, 48 h, read-out: Activity; summary of the method: as §1
[4] = tested on: MOLT-4; experiment: Cytotoxicity against human MOLT4 cells assessed as cell growth at 10 uM after 48 hrs by SRB assay relative to control; conditions: MOLT-4, 48 h, read-out: Activity
[5] = tested on: RPMI-8226; experiment: Cytotoxicity against human RPMI8226 cells assessed as cell growth at 10 uM after 48 hrs by SRB assay relative to control; conditions: RPMI-8226, 48 h, read-out: Activity
[6] = tested on: SR; experiment: Cytotoxicity against human SR cells assessed as cell growth at 10 uM after 48 hrs by SRB assay relative to control; conditions: read-out: Activity
Summary of the method: (§2)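 NCI single-dose primary screen across about 60 human tumour lines. Each line was inoculated and preincubated on microtiter plates, then exposed to one concentration of agent for 48 h. Growth is reported as percent growth (G%) of treated cells versus untreated control cells.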

[7] = tested on: A549; experiment: Cytotoxicity against human A549 cells assessed as cell growth at 10 uM after 48 hrs by SRB assay relative to control; conditions: A549, 48 h, read-out: Activity; summary of the method: as §1
[8] = tested on: EKVX; experiment: Cytotoxicity against human EKVX cells assessed as cell growth at 10 uM after 48 hrs by SRB assay relative to control; conditions: read-out: Activity; summary of the method: as §1
[9] = tested on: HOP-92; experiment: Cytotoxicity against human HOP92 cells assessed as cell growth at 10 uM after 48 hrs by SRB assay relative to control; conditions: HOP-92, 48 h, read-out: Activity; summary of the method: as §1
[10] = tested on: NCI-H322M; experiment: Cytotoxicity against human NCI-H322M cells assessed as cell growth at 10 uM after 48 hrs by SRB assay relative to control; conditions: read-out: Activity
[11] = tested on: NCI-H522; experiment: Cytotoxicity against human NCI-H522 cells assessed as cell growth at 10 uM after 48 hrs by SRB assay relative to control; conditions: NCI-H522, 48 h, read-out: Activity
[12] = tested on: HCC 2998; experiment: Cytotoxicity against human HCC2998 cells assessed as cell growth at 10 uM after 48 hrs by SRB assay relative to control; conditions: HCC 2998, 48 h, read-out: Activity; summary of the method: as §1
[13] = tested on: HCT-116; experiment: Cytotoxicity against human HCT116 cells assessed as cell growth at 10 uM after 48 hrs by SRB assay relative to control; conditions: HCT-116, 48 h, read-out: Activity; summary of the method: as §1
[14] = tested on: KM12; experiment: Cytotoxicity against human KM12 cells assessed as cell growth at 10 uM after 48 hrs by SRB assay relative to control; conditions: KM12, 48 h, read-out: Activity; summary of the method: as §1
[15] = tested on: SW-620; experiment: Cytotoxicity against human SW620 cells assessed as cell growth at 10 uM after 48 hrs by SRB assay relative to control; conditions: SW-620, 48 h, read-out: Activity; summary of the method: as §2
[16] = tested on: SF-268; experiment: Cytotoxicity against human SF268 cells assessed as cell growth at 10 uM after 48 hrs by SRB assay relative to control; conditions: SF-268, 48 h, read-out: Activity
[17] = tested on: SF-295; experiment: Cytotoxicity against human SF295 cells assessed as cell growth at 10 uM after 48 hrs by SRB assay relative to control; conditions: SF-295, 48 h, read-out: Activity
[18] = tested on: SF-539; experiment: Cytotoxicity against human SF539 cells assessed as cell growth at 10 uM after 48 hrs by SRB assay relative to control; conditions: SF-539, 48 h, read-out: Activity
[19] = tested on: SNB-75; experiment: Cytotoxicity against human SNB75 cells assessed as cell growth at 10 uM after 48 hrs by SRB assay relative to control; conditions: SNB-75, 48 h, read-out: Activity
[20] = tested on: Malme-3M; experiment: Cytotoxicity against human MALME-3M cells assessed as cell growth at 10 uM after 48 hrs by SRB assay relative to control; conditions: read-out: Activity; summary of the method: as §1
[21] = tested on: M14; experiment: Cytotoxicity against human M14 cells assessed as cell growth at 10 uM after 48 hrs by SRB assay relative to control; conditions: M14, 48 h, read-out: Activity; summary of the method: as §1
[22] = tested on: SK-MEL-2; experiment: Cytotoxicity against human SK-MEL-2 cells assessed as cell growth at 10 uM after 48 hrs by SRB assay relative to control; conditions: SK-MEL-2, 48 h, read-out: Activity
[23] = tested on: UACC-257; experiment: Cytotoxicity against human UACC257 cells assessed as cell growth at 10 uM after 48 hrs by SRB assay relative to control; conditions: UACC-257, 48 h, read-out: Activity; summary of the method: as §2
[24] = tested on: OVCAR-3; experiment: Cytotoxicity against human OVCAR3 cells assessed as cell growth at 10 uM after 48 hrs by SRB assay relative to control; conditions: OVCAR-3, 48 h, read-out: Activity
[25] = tested on: OVCAR-8; experiment: Cytotoxicity against human OVCAR8 cells assessed as cell growth at 10 uM after 48 hrs by SRB assay relative to control; conditions: OVCAR-8, 48 h, read-out: Activity
[26] = tested on: NCI/ADR-RES; experiment: Cytotoxicity against human NCI/ADR-RES cells assessed as cell growth at 10 uM after 48 hrs by SRB assay relative to control; conditions: read-out: Activity
[27] = tested on: A498; experiment: Cytotoxicity against human A498 cells assessed as cell growth at 10 uM after 48 hrs by SRB assay relative to control; conditions: A498, 48 h, read-out: Activity; summary of the method: as §1
[28] = tested on: CAKI-1; experiment: Cytotoxicity against human Caki1 cells assessed as cell growth at 10 uM after 48 hrs by SRB assay relative to control; conditions: CAKI-1, 48 h, read-out: Activity; summary of the method: as §1
[29] = tested on: RXF 393; experiment: Cytotoxicity against human RXF393 cells assessed as cell growth at 10 uM after 48 hrs by SRB assay relative to control; conditions: RXF 393, 48 h, read-out: Activity
[30] = tested on: UO-31; experiment: Cytotoxicity against human UO31 cells assessed as cell growth at 10 uM after 48 hrs by SRB assay relative to control; conditions: UO-31, 48 h, read-out: Activity; summary of the method: as §2
[31] = tested on: PC-3; experiment: Cytotoxicity against human PC3 cells assessed as cell growth at 10 uM after 48 hrs by SRB assay relative to control; conditions: PC-3, 48 h, read-out: Activity
[32] = tested on: DU-145; experiment: Cytotoxicity against human DU145 cells assessed as cell growth at 10 uM after 48 hrs by SRB assay relative to control; conditions: DU-145, 48 h, read-out: Activity; summary of the method: as §1
[33] = tested on: MDA-MB-231; experiment: Cytotoxicity against human MDA-MB-231 cells assessed as cell growth at 10 uM after 48 hrs by SRB assay relative to control; conditions: MDA-MB-231, 48 h, read-out: Activity; summary of the method: as §1

| Compound | growth at 10 µM [1] [%] | growth at 10 µM [2] [%] | growth at 10 µM [3] [%] | growth at 10 µM [4] [%] | growth at 10 µM [5] [%] | growth at 10 µM [6] [%] | growth at 10 µM [7] [%] | growth at 10 µM [8] [%] | growth at 10 µM [9] [%] | growth at 10 µM [10] [%] | growth at 10 µM [11] [%] | growth at 10 µM [12] [%] | growth at 10 µM [13] [%] | growth at 10 µM [14] [%] | growth at 10 µM [15] [%] | growth at 10 µM [16] [%] | growth at 10 µM [17] [%] | growth at 10 µM [18] [%] | growth at 10 µM [19] [%] | growth at 10 µM [20] [%] | further results |
| --- | --- | --- | --- | --- | --- | --- | --- | --- | --- | --- | --- | --- | --- | --- | --- | --- | --- | --- | --- | --- | --- |
| COC(=O)C(Cc1cnc[nH]1)NC(=O)CCCn1c(C)c(C)c2c1N=C(SC)N1CC(=O)N=C21 (centres undefined) | 105 | 92 | 97 | 98 | 100 | 118 | 98 | 95 | 92 | 105 | 90 | 103 | 100 | 106 | 98 | 106 | 112 | 91 | 79 | 108 | growth at 10 µM [21]: 106%; growth at 10 µM [22]: 105%; growth at 10 µM [23]: 107%; growth at 10 µM [24]: 121%; growth at 10 µM [25]: 103%; growth at 10 µM [26]: 110%; growth at 10 µM [27]: 101%; growth at 10 µM [28]: 102%; growth at 10 µM [29]: 112%; growth at 10 µM [30]: 96%; growth at 10 µM [31]: 88%; growth at 10 µM [32]: 113%; growth at 10 µM [33]: 112% |
| CSC1=Nc2c(c(C)c(C)n2CCCC(=O)NCCc2cnc[nH]2)C2=NC(=O)CN12 | 104 | 100 | 100 | 97 | 87 | 126 | 101 | 99 | 91 | 111 | 83 | 118 | 96 | 171 | 104 | 130 | 106 | 97 | 78 | 109 | growth at 10 µM [21]: 102%; growth at 10 µM [22]: 121%; growth at 10 µM [23]: 114%; growth at 10 µM [24]: 165%; growth at 10 µM [25]: 108%; growth at 10 µM [26]: 110%; growth at 10 µM [27]: 107%; growth at 10 µM [28]: 111%; growth at 10 µM [29]: 116%; growth at 10 µM [30]: 85%; growth at 10 µM [31]: 100%; growth at 10 µM [32]: 149%; growth at 10 µM [33]: 110% |
| CSC1=Nc2c(c(C)c(-c3ccccc3)n2CCCCl)C2=NC(=O)CN12 | 52 | 27 | 19 | 51 | 51 | 13 | 74 | 54 | 65 | 82 | 56 | 72 | 27 | 26 | 44 | 77 | 43 | 62 | 21 | 83 | growth at 10 µM [21]: 31%; growth at 10 µM [22]: 75%; growth at 10 µM [23]: 84%; growth at 10 µM [24]: 85%; growth at 10 µM [25]: 88%; growth at 10 µM [26]: 58%; growth at 10 µM [27]: 47%; growth at 10 µM [28]: 58%; growth at 10 µM [29]: 95%; growth at 10 µM [30]: 57%; growth at 10 µM [31]: 69%; growth at 10 µM [32]: 95%; growth at 10 µM [33]: 65% |
